Test results as given in ChEMBL document CHEMBL4007469, “Design and synthesis of dalbergin analogues and evaluation of anti-osteoporotic activity” (Bioorg Med Chem Lett, 2017).
The source made the active and inactive calls. The rule behind the calls is not given here.

Tests used:
Mus musculus [1] = assay: Anti-osteoporotic activity in ovariectomized postmenopausal Balb/c mouse model assessed as improvement in micro-artchitectural parameter in vertebrae by measuring trabecular thickness at 1 mg/kg, po qd via gavage for 6 weeks by micro CT-scan analysis (reference value: 0.047 +/- 0.001 millimeter); format: functional
Summary of the method: (§1)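 Female Balb/c mice, 8 weeks old, ovariectomized, 6 weeks osteopenia development, then 1.0 mg/kg/day or gum acacia vehicle by oral gavage once daily for 6 weeks (sham, OVx and treated groups). Bones collected after sacrifice for micro-CT of trabecular microarchitecture (BV/TV, Tb.N, Tb.Th, Tb.Sp, SMI) and biomechanical testing of femur and vertebrae (energy, stiffness); mean ± SE versus OVx.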

[2] = Induction of osteoblast differentiation in mouse calvarial cells assessed as increase in BMP2 mRNA expression at 1 pM after 24 hrs by qRT-PCR method relative to control; format: functional, Calvarial cell
Summary of the method: (§2)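 Mouse calvarial osteoblasts exposed to 1 pM for 24 h; BMP2, RunX2 and COL1 mRNA by quantitative PCR with GAPDH as internal control. Mean ± SE of three independent experiments versus untreated cells.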

Mus musculus [3] = assay: In vivo induction of osteogenesis in Balb/c mouse assessed as bone formation at 0.5 to 1 mg/kg/day, sc over calvarial surface for 5 consecutive days by hematoxylin and eosin staining based fluorescence microscopic method; format: functional, organism-based
Summary of the method: (§3)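 Three-week-old Balb/c mice (3 per group) injected subcutaneously over the calvarial surface daily for 5 consecutive days at 0.1, 0.5, 1 and 5 mg/kg/day. Calvaria fixed in 4% formaldehyde, paraffin-embedded, H&E-stained; tetracycline and calcein (20 mg/kg each, ip) given for MAR/BFR histomorphometry; calvarial mRNA by RT-PCR. Mean ± SE, three independent experiments, versus untreated.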

Calvarial cell = assay: Induction of mineralization in mouse calvarial cells assessed as calcium nodule formation at Emax incubated for 12 days by alizarin red-S staining based spectrophotometric method; format: functional
Summary of the method: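 Primary mouse calvarial osteoblasts treated with or without compound for 12 days, fixed in 4% formaldehyde, stained with alizarin red-S, and the stain extracted and quantified by the acetic acid method.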

Mus musculus [4] = assay: In vivo induction of osteogenesis in Balb/c mouse assessed as increase in ALP mRNA level in calvaria at 1 mg/kg/day, sc over calvarial surface for 5 consecutive days by RT-PCR method relative to control; format: functional; summary of the method: as §3
Mus musculus [5] = assay: Osteogenic activity in Balb/c mouse drill-hole fracture model assessed as bone volume fraction at 1 mg/kg, po qd via gavage for 21 days by micro-CT method (reference value: 32.924 +/- 3.806%)
Mus musculus [6] = assay: Anti-osteoporotic activity in ovariectomized postmenopausal Balb/c mouse model assessed as increase in RunX2 gene expression in femur bone at 1 mg/kg, po qd via gavage for 6 weeks by RT-PCR method; format: functional, organism-based
Summary of the method: (§4)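 Eight-week-old female Balb/c mice, ovariectomized and left 6 weeks for osteopenia to develop; groups sham+vehicle, OVx+vehicle, OVx+1.0 mg/kg/day, dosed once daily by oral gavage for 6 weeks in gum acacia/distilled water vehicle. Mice kept at 21°C, 12 h light/dark, chow and water ad libitum. Femoral bone mRNA or serum measured after sacrifice; mean ± SE versus OVx group.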

[7] = Induction of mineralization in mouse calvarial cells assessed as increase in COL1 mRNA expression at 1 pM after 24 hrs by qRT-PCR method relative to control; format: functional, Calvarial cell; summary of the method: as §2
Mus musculus [8] = assay: Anti-osteoporotic activity in ovariectomized postmenopausal Balb/c mouse model assessed as improvement in micro-artchitectural parameter in tibia by measuring trabecular separation at 1 mg/kg, po qd via gavage for 6 weeks by micro CT-scan analysis (reference value: 0.387 +/- 0.038 millimeter); format: functional; summary of the method: as §1
[9] = Induction of osteoblast differentiation in mouse calvarial cells assessed as increase in RunX2 mRNA expression at 1 pM after 24 hrs by qRT-PCR method relative to control; format: functional, Calvarial cell; summary of the method: as §2
Mus musculus [10] = assay: Anti-osteoporotic activity in ovariectomized postmenopausal Balb/c mouse model assessed as improvement in micro-artchitectural parameter in tibia by measuring trabecular number at 1 mg/kg, po qd via gavage for 6 weeks by micro CT-scan analysis (reference value: 1.49 +/- 0.25 /millimeter); format: functional; summary of the method: as §1
Mus musculus [11] = assay: In vivo induction of osteogenesis in Balb/c mouse assessed as bone formation at 0.5 to 1 mg/kg/day, sc over calvarial surface for 5 consecutive days; format: functional, organism-based; summary of the method: as §3
Mus musculus [12] = assay: Osteogenic activity in Balb/c mouse drill-hole fracture model assessed as increase in Sox9 mRNA level at 1 mg/kg, po qd via gavage for 21 days by RT-PCR method
Mus musculus [13] = assay: In vivo induction of osteogenesis in Balb/c mouse assessed as increase in bone formation rate in calvaria at 0.1 to 1 mg/kg/day, sc over calvarial surface for 5 consecutive days by fluorochromes tetracycline and calcein labeling based histomorphometric analysis; format: functional, organism-based; summary of the method: as §3
Mus musculus [14] = assay: Decrease in osteocalcin level in serum of ovariectomized postmenopausal Balb/c mouse model at 1 mg/kg, po qd via gavage for 6 weeks by ELISA; format: functional, organism-based; summary of the method: as §4
Mus musculus [15] = assay: Estrogenic effect in uterine of ovariectomized postmenopausal Balb/c mouse model assessed as uterine weight at 1 mg/kg, po qd via gavage for 6 weeks (reference value: 0.025 +/- 0.02 mg); format: ADME, organism-based; details: in vivo, 1008 h
Mus musculus [16] = assay: Anti-osteoporotic activity in ovariectomized postmenopausal Balb/c mouse model assessed as decrease in RANK mRNA expression at 1 mg/kg, po qd via gavage for 6 weeks by RT-PCR method; format: functional, organism-based; summary of the method: as §4
Mus musculus [17] = assay: Anti-osteoporotic activity in ovariectomized postmenopausal Balb/c mouse model assessed as femur bone breaking strength by measuring stiffness at 1 mg/kg, po qd via gavage for 6 weeks by micro CT-scan analysis (reference value: 34.3 +/- 1.84 N/mm); format: functional; summary of the method: as §1
Mus musculus [18] = assay: In vivo induction of osteogenesis in Balb/c mouse assessed as increase in COL1 mRNA level in calvaria at 1 mg/kg/day, sc over calvarial surface for 5 consecutive days by RT-PCR method relative to control; format: functional; summary of the method: as §3
Mus musculus [19] = assay: Anti-osteoporotic activity in ovariectomized postmenopausal Balb/c mouse model assessed as vertebrae compressive strength by measuring stiffness at 1 mg/kg, po qd via gavage for 6 weeks by micro CT-scan analysis (reference value: 345.7 +/- 5.08 N/mm); format: functional; summary of the method: as §1
Mus musculus [20] = assay: Osteogenic activity in Balb/c mouse drill-hole fracture model assessed as increase in BMP2 mRNA level at 1 mg/kg, po qd via gavage for 21 days by RT-PCR method
Mus musculus [21] = assay: Anti-osteoporotic activity in ovariectomized postmenopausal Balb/c mouse model assessed as increase in OPG gene expression in femur bone at 1 mg/kg, po qd via gavage for 6 weeks by RT-PCR method; format: functional, organism-based; summary of the method: as §4
Mus musculus [22] = assay: Anti-osteoporotic activity in ovariectomized postmenopausal Balb/c mouse model assessed as improvement in micro-artchitectural parameter in tibia by measuring trabecular thickness at 1 mg/kg, po qd via gavage for 6 weeks by micro CT-scan analysis (reference value: 0.0475 +/- 0.0005 millimeter); format: functional; summary of the method: as §1

- Activity (Mus musculus [15]): 0.032 mg
SMILES: COc1cc2oc(=O)cc(-c3ccccc3)c2cc1OCCCCCN1CCN(C)CC1
- Activity (Mus musculus [1]): 0.0522 mm
- fold change (FC) [2]: 2
- Activity (Mus musculus [3]): Active
- Activity (Calvarial cell): Active
- fold change (FC) (Mus musculus [4]): 5
- Activity (Mus musculus [5]): 44.359%
- Activity (Mus musculus [6]): Active
- fold change (FC) [7]: 6
- Activity (Mus musculus [8]): 0.294 mm
- fold change (FC) [9]: 2
- Activity (Mus musculus [10]): 2.7 /millimeter
- Activity (Mus musculus [11]): Active
- Activity (Mus musculus [12]): Active
- Activity (Mus musculus [13]): Active
- Activity (Mus musculus [14]): Active
- Activity (Mus musculus [16]): Active
- Activity (Mus musculus [17]): 53.55 N/mm
- fold change (FC) (Mus musculus [18]): 4
- Activity (Mus musculus [19]): 381.35 N/mm
- Activity (Mus musculus [20]): Active
- Activity (Mus musculus [21]): Active
- Activity (Mus musculus [22]): 0.052 mm
